This note sets out measurements from ChEMBL document CHEMBL1138512, “A class of 2,4-bisanilinopyrimidine Aurora A inhibitors with unusually high selectivity against Aurora B” (J Med Chem, 2009).

In test [1] the target is T1, Aurora kinase A (Homo sapiens, UniProt O14965).
T1 sequence (O14965 whole entry): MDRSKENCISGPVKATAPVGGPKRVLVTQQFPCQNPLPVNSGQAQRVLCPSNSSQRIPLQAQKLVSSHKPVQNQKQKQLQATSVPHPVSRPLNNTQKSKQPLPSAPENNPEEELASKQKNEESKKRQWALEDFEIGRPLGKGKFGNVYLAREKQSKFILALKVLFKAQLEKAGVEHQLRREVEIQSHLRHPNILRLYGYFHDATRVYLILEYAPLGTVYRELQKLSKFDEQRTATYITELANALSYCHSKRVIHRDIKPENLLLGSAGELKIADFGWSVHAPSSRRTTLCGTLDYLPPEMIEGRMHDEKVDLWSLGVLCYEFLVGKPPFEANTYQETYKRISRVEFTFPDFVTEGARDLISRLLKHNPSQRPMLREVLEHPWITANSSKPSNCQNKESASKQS
In words: Inhibition of N-terminal flag-tagged Aurora A expressed in Escherichia coli BL21-DE3 by ELISA.

The target of test [2] is T2, Aurora kinase B (Homo sapiens, UniProt Q96GD4). The experiment in a line: Inhibition of N-terminal flag-tagged Aurora B expressed in Escherichia coli BL21-DE3 by ELISA. (In general: In an ELISA, binding on a coated surface is turned into a signal by an enzyme label.)
For test [3], the target named is T3, Cyclin-dependent kinase 2 (Homo sapiens, UniProt P24941). The experiment in a line: Inhibition of CDK2/cyclin A.
The subject of a further test is HCT-116. The experiment in a line: Antiproliferative activity against human HCT116 cells after 4 days by celltiter assay. The class given is functional, cell-based. The settings on record: HCT-116, 96 h.
In another test the test system is HT-29. The experiment in a line: Antiproliferative activity against human HT-29 cells after 4 days by celltiter assay. The class given is functional, cell-based. The settings on record: HT-29, 96 h.
Test [4] concerns the target Tyrosine-protein kinase ABL1 (Mus musculus) (UniProt P00520). The experiment in a line: Inhibition of mouse ABL at 1 uM assessed as residual enzyme activity.
The target of test [5] is Tyrosine-protein kinase ABL2 (Mus musculus) (UniProt Q4JIM5). In words: Inhibition of mouse ARG at 1 uM assessed as residual enzyme activity.
In test [6] the target is Aurora kinase A (Homo sapiens) (UniProt O14965). In words: Inhibition of human Aurora A at 1 uM assessed as residual enzyme activity.
The target of test [7] is Tyrosine-protein kinase receptor UFO (Homo sapiens) (UniProt P30530). In words: Inhibition of human Axl at 1 uM assessed as residual enzyme activity.
Test [8] deals with Cyclin-dependent kinase 1/cyclin B1 (Homo sapiens) (UniProt P06493+P14635). The experiment in a line: Inhibition of human CDK1/cyclin B at 1 uM assessed as residual enzyme activity.
Test [9] addresses T3, Cyclin-dependent kinase 2. The experiment in a line: Inhibition of human CDK2/cyclin E at 1 uM assessed as residual enzyme activity.
In test [10] the target is Serine/threonine-protein kinase Chk1 (Homo sapiens) (UniProt O14757). The experiment in a line: Inhibition of human CHK1 at 1 uM assessed as residual enzyme activity.
The target of test [11] is Casein kinase II (Homo sapiens) (UniProt P67870+P68400+P19784). The experiment in a line: Inhibition of human CK2 at 1 uM assessed as residual enzyme activity. The class given is protein-complex assay.
For test [12], the target named is RAF proto-oncogene serine/threonine-protein kinase (Homo sapiens) (UniProt P04049). In words: Inhibition of human c-RAF at 1 uM assessed as residual enzyme activity.
Test [13] deals with Tyrosine-protein kinase CSK (Homo sapiens) (UniProt P41240). The experiment in a line: Inhibition of human CSK at 1 uM assessed as residual enzyme activity.
The target in test [14] is Proto-oncogene tyrosine-protein kinase Src (Homo sapiens) (UniProt P12931). The experiment in a line: Inhibition of human c-SRC at 1 uM assessed as residual enzyme activity.
Test [15] has as its target Epidermal growth factor receptor (Homo sapiens) (UniProt P00533). In words: Inhibition of human EGFR at 1 uM assessed as residual enzyme activity.
Test [16] deals with Ephrin type-B receptor 2 (Homo sapiens) (UniProt P29323). In words: Inhibition of human EphB2 at 1 uM assessed as residual enzyme activity.
The target of test [17] is Fibroblast growth factor receptor 3 (Homo sapiens) (UniProt P22607). In words: Inhibition of human FGFR3 at 1 uM assessed as residual enzyme activity.
Test [18] addresses Receptor-type tyrosine-protein kinase FLT3 (Homo sapiens) (UniProt P36888). In words: Inhibition of human Flt3 at 1 uM assessed as residual enzyme activity.
The target in test [19] is Glycogen synthase kinase-3 beta (Homo sapiens) (UniProt P49841). In words: Inhibition of human GSK3-beta at 1 uM assessed as residual enzyme activity.
The target of test [20] is Insulin receptor (Homo sapiens) (UniProt P06213). The experiment in a line: Inhibition of human insulin receptor at 1 uM assessed as residual enzyme activity.
Test [21] has as its target Mitogen-activated protein kinase 8 (Homo sapiens) (UniProt P45983). The experiment in a line: Inhibition of human JNK1alpha1 at 1 uM assessed as residual enzyme activity.
The target in test [22] is Tyrosine-protein kinase Lck (Homo sapiens) (UniProt P06239). In words: Inhibition of human Lck at 1 uM assessed as residual enzyme activity.
Test [23] has as its target Dual specificity mitogen-activated protein kinase kinase 1 (Homo sapiens) (UniProt Q02750). The experiment in a line: Inhibition of human MEK1 at 1 uM assessed as residual enzyme activity.
In test [24] the target is Hepatocyte growth factor receptor (Homo sapiens) (UniProt P08581). In words: Inhibition of human Met at 1 uM assessed as residual enzyme activity.
Test [25] deals with Ribosomal protein S6 kinase beta-1 (Homo sapiens) (UniProt P23443). The experiment in a line: Inhibition of human p70S6K at 1 uM assessed as residual enzyme activity.
For test [26], the target named is Platelet-derived growth factor receptor beta (Homo sapiens) (UniProt P09619). In words: Inhibition of human PDGFRbeta at 1 uM assessed as residual enzyme activity.
For another test, the species on record is Homo sapiens. In words: Inhibition of human PKA at 1 uM assessed as residual enzyme activity.
Test [27] addresses RAC-beta serine/threonine-protein kinase (Homo sapiens) (UniProt P31751). In words: Inhibition of human PKBbeta at 1 uM assessed as residual enzyme activity.
Test [28] has as its target RAC-alpha serine/threonine-protein kinase (Homo sapiens) (UniProt P31749). In words: Inhibition of human PKBalpha at 1 uM assessed as residual enzyme activity.
In test [29] the target is RAC-gamma serine/threonine-protein kinase (Homo sapiens) (UniProt Q9Y243). The experiment in a line: Inhibition of human PKBgamma at 1 uM assessed as residual enzyme activity.
The target of test [30] is Proto-oncogene tyrosine-protein kinase receptor Ret (Homo sapiens) (UniProt P07949). The experiment in a line: Inhibition of human Ret at 1 uM assessed as residual enzyme activity.
The target in test [31] is BDNF/NT-3 growth factors receptor (Homo sapiens) (UniProt Q16620). The experiment in a line: Inhibition of human TrkB at 1 uM assessed as residual enzyme activity.
For test [32], the target named is Tyrosine-protein kinase ZAP-70 (Homo sapiens) (UniProt P43403). In words: Inhibition of human ZAP-70 at 1 uM assessed as residual enzyme activity.
Test [33] addresses T1, Aurora kinase A. In words: Inhibition of Aurora A in human HCT116 cells assessed as complete loss of phospho-Aurora A staining in centrosomes by immunofluorescence assay. The class given is cell-based, HCT-116.
The target of test [34] is T2, Aurora kinase B. The experiment in a line: Inhibition of Aurora B in human HT29 cells assessed as complete loss of phospho-histone H3 staining by immunofluorescence assay. Type of test: cell-based, HT-29. Summed up:
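Immunofluorescence for phospho-S10 histone H3 in HCT116 or HT29 cells, scored visually. Value taken as the lowest inhibitor concentration giving complete loss of staining, so it lies above the IC50. Units µM.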

Test [35] addresses T2, Aurora kinase B. The experiment in a line: Inhibition of Aurora B in human HCT116 cells assessed as complete loss of phospho-histone H3 staining by immunofluorescence assay.
Test [36] deals with Aurora kinase A (Homo sapiens, UniProt O14965, T217E). In words: Inhibition of N-terminal flag-tagged Aurora A T217E mutant expressed in Escherichia coli BL21-DE3.
Test [37] addresses Aurora kinase B (Homo sapiens, UniProt Q96GD4, E161T). The experiment in a line: Inhibition of N-terminal flag-tagged Aurora B E161T mutant expressed in Escherichia coli BL21-DE3.

pIC50: −log10 of the molar value. Where only a bound is given, the exact number is not on record here.

T2 sequence (Q96GD4 whole entry): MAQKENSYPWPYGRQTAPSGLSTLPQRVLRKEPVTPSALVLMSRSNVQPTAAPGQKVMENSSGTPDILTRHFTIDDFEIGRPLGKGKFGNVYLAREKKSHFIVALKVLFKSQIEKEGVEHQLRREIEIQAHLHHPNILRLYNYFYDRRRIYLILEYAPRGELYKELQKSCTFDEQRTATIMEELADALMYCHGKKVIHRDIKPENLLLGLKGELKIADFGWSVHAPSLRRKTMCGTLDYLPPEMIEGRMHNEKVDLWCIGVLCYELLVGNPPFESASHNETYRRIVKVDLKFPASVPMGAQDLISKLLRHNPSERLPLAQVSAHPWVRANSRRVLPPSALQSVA
Sequence of BDNF/NT-3 growth factors receptor (Homo sapiens) (Q16620 32-822 limits assumed): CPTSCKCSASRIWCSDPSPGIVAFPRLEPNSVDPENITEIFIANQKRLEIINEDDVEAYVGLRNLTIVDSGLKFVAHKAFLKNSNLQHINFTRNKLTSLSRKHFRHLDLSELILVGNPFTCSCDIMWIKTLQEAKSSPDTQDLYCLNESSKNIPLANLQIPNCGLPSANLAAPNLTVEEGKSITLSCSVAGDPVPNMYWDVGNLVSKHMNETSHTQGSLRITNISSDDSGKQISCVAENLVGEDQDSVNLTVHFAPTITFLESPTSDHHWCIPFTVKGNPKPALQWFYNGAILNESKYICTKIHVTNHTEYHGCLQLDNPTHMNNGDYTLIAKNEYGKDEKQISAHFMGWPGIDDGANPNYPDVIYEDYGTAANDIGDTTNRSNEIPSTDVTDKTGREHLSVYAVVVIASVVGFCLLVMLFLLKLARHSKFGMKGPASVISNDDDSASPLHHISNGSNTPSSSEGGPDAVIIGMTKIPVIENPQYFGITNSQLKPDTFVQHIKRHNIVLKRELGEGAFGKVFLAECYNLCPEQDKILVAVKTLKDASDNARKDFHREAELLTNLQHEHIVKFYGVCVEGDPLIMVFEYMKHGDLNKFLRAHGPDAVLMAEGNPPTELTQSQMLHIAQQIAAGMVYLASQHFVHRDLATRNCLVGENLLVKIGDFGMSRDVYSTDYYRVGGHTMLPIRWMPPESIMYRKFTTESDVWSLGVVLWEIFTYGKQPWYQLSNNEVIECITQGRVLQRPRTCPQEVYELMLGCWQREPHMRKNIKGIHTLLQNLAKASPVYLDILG
Sequence of RAF proto-oncogene serine/threonine-protein kinase (Homo sapiens) (P04049 whole entry): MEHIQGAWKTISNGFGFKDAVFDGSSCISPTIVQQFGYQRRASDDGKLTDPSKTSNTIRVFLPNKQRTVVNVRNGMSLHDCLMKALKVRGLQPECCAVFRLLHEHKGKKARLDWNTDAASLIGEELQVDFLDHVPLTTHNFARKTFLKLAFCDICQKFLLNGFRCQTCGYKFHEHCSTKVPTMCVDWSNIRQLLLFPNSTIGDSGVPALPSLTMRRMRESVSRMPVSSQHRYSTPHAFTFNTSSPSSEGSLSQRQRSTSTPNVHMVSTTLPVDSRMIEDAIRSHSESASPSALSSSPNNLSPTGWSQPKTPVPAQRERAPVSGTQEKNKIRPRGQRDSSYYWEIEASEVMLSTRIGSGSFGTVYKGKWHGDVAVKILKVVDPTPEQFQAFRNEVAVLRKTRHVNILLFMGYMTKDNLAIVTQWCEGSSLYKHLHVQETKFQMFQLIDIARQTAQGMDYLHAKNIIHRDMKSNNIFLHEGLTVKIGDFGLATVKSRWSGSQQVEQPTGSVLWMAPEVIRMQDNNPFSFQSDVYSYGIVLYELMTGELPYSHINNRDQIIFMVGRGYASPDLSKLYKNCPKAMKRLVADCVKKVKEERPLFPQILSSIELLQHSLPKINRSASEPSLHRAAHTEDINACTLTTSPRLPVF
Sequence of Tyrosine-protein kinase Lck (Homo sapiens) (P06239 2-509 limits assumed): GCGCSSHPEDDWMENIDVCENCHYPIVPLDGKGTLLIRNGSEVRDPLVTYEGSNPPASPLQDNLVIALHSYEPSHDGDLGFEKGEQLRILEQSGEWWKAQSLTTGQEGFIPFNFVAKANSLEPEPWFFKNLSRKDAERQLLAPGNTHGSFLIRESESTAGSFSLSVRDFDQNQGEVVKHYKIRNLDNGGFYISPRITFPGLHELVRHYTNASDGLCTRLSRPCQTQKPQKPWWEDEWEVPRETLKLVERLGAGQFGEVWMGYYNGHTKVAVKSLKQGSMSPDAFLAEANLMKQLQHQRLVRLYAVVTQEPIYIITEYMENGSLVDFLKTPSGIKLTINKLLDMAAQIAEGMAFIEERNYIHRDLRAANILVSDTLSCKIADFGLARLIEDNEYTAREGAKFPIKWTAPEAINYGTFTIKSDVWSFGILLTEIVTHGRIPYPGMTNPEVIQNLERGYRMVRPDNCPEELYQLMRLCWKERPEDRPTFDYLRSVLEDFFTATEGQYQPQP
Sequence of Tyrosine-protein kinase receptor UFO (Homo sapiens) (P30530 whole entry): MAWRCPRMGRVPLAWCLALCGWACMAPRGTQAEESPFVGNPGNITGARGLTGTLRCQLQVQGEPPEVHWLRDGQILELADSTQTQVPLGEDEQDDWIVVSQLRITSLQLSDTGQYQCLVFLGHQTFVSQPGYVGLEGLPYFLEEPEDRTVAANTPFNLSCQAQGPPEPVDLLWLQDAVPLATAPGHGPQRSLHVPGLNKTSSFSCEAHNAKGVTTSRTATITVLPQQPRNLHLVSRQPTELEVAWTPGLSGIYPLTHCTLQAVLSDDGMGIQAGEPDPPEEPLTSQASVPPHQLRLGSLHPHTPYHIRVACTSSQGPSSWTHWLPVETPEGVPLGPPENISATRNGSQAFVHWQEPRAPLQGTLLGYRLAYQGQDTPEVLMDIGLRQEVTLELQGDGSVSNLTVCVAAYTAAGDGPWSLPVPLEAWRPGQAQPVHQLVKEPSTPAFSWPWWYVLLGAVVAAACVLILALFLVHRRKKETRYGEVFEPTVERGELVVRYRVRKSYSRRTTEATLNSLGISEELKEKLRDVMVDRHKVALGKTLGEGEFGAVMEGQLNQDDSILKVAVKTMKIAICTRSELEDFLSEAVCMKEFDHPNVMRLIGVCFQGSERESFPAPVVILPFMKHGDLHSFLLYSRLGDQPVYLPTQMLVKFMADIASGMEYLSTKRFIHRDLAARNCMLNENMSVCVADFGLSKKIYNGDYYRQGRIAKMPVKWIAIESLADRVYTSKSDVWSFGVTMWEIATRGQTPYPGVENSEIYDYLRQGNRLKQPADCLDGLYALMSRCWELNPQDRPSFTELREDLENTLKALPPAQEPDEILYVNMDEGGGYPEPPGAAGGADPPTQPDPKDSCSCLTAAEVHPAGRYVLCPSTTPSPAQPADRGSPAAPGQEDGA
Sequence of Tyrosine-protein kinase ABL1 (Mus musculus) (P00520 whole entry): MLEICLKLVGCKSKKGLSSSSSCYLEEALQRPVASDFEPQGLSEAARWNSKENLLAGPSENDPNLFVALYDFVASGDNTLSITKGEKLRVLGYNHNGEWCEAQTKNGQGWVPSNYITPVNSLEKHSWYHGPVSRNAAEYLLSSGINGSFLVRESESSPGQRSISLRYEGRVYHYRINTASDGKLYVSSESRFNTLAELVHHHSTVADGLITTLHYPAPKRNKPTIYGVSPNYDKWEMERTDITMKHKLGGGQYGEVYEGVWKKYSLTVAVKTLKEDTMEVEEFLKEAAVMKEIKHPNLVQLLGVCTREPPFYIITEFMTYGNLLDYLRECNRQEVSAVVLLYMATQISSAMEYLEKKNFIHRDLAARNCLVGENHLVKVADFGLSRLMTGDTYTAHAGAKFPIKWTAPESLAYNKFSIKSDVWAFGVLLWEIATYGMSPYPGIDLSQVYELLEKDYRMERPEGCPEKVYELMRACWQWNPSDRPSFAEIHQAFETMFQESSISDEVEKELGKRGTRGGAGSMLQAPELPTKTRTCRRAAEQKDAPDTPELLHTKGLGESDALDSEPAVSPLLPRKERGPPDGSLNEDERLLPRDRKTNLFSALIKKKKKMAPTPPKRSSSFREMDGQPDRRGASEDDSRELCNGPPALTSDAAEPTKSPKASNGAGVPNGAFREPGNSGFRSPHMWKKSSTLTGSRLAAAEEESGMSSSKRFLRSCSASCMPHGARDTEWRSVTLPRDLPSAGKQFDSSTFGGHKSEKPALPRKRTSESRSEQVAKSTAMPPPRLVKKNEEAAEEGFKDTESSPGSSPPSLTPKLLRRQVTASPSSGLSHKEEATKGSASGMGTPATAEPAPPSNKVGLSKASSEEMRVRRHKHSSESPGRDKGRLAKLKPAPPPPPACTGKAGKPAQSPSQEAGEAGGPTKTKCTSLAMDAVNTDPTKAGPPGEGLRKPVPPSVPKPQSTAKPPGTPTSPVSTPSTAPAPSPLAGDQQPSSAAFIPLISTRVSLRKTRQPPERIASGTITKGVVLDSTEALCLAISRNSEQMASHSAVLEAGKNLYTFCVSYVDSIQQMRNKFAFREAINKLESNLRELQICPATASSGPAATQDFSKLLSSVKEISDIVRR
Sequence of RAC-gamma serine/threonine-protein kinase (Homo sapiens) (Q9Y243 whole entry): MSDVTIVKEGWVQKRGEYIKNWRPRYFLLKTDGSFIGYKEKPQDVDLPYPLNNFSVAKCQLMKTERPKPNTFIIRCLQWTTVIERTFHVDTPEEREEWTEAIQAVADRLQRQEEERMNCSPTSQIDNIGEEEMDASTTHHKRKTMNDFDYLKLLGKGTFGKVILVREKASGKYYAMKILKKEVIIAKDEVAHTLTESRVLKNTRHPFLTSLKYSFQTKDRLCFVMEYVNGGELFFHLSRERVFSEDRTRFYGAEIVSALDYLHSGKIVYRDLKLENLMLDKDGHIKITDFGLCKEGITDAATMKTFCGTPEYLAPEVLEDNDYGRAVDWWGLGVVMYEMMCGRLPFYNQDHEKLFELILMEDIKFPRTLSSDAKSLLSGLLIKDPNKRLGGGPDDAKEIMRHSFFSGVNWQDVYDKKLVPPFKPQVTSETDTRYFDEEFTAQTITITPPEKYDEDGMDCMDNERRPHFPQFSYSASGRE
Sequence of Aurora kinase B (Homo sapiens, UniProt Q96GD4, E161T) (Q96GD4 whole entry E161T): as the sequence (Q96GD4 whole entry) above, with E161T counted along it

As to `O=C(Nc1ccccc1Cl)c1ccc(Nc2nc(Nc3ccc(O)cc3)ncc2F)cc1`, the pIC50 (in general, −log10 of the IC50, conventionally taken in molar units) is 8.00 against Aurora kinase A [1]; 5.72 against Aurora kinase B [2]; 5.49 in [3]; 6.06 with HCT-116; 4.77 with HT-29; 5.30 at Aurora kinase A [33]. Further, the pIC50 at Aurora kinase B [34] was < 4.52; on Aurora kinase B [35] it was < 4.60. Also, the Activity in [4] was 76%; in test [5] it was 57%; in [6], 1%; in [7] it was 54%; in [8] it was 60%; in test [9] it was 44%. The Activity in [10] was found to be 82%; in test [11], 88%; in test [12], 64%; in test [13], 100%; in test [14], 66%; in [15], 54%. Moreover, the Activity came out at 104% in test [16]; 40% in test [17]; 6% in test [18]; 90% in test [19]; 102% in test [20]; 31% in test [21]. The Activity in test [22] amounted to 42%; in test [23], 103%; in test [24] it was 57%; in test [25] it was 25%; in [26], 111%; in the test listed under Homo sapiens it was 87%. Moreover, the Activity is 103% in [27]; 96% in test [28]; 91% in [29]; 7% in [30]; 76% in test [31]; 100% in [32].
Take `CCN1CCN(C(=O)Cc2ccc(Nc3ncc(F)c(Nc4ccc(C(=O)Nc5ccccc5Cl)cc4)n3)cc2)CC1`: the negative-log IC50 (pIC50) was 8.47 against Aurora kinase A [1]; 5.47 against Aurora kinase B [2]; < 4.80 in [3]; 6.72 with HCT-116; 5.54 in the test on HT-29; 5.60 at Aurora kinase A [33]. Besides, the negative logarithm of the IC50 (pIC50) at Aurora kinase B [34] was < 4.57; at Aurora kinase A [36] it was 5.70; at Aurora kinase B [37], 7.26; on Aurora kinase B [35], < 4.30.
